Series [1] deals with HIV-1 NL4-3 strain. The series is described as follows: Antiviral assay in HIV-1 infected TZM-bl cells. The format is cell-based. The conditions noted are these: for SI HIV-1 strain NL4-3: CC50 value/IC50 value; for IC50: read-out: IC50 HIV-1 strain NL4-3, MOI 0.5, 48 h, LTR-luciferase signal; for antiviral or cytotoxic activity: HIV-1 NL4-3. In outline:
(§1)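 TZM-bl cells (HeLa expressing CD4 and CCR5, with LTR-driven luciferase and β-galactosidase) were seeded at 1 ×10^4 cells/well in DMEM/10% FBS and left to adhere overnight. Cells were infected with HIV-1 NL4-3 or BaL at MOI 0.5, treated with serial dilutions of test compound, and incubated at 37 °C for 48 h. IC50 was taken as 50% inhibition of LTR-luciferase signal. CC50 came from parallel MTT on mock-infected cells. SI = CC50/IC50.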

A short description of series [2]: Cytotoxicity assay. The class given is cell-based. The conditions noted are these: human, uninfected (mock-infected) TZM-bl cells. In outline:
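Run in parallel with the antiviral assay, under the same conditions but on uninfected TZM-bl cells (1 ×10^4 cells/well, seeded overnight, test compound in serial dilution, 37 °C, 48 h). Viability was read by MTT absorbance. CC50 was the concentration that reduced absorbance of mock-infected cells by 50%.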

For series [3] the following is noted: cited from earlier work.
The test system of series [4] is LTR-IV G4. As to the kind of experiment: FRET melting assay. The class given is binding, HIV-1. The conditions noted are these: for stabilization (ΔTm, FRET) at 4-fold c-exNDI:DNA molar ratio: 25 °C is the maximum increase measurable, data not shown; for difference in stabilization of LTR-IV G4s vs hTel G4: FRET, equimolar amounts. In outline: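 Oligonucleotide labelled with FAM at the 5′ end and TAMRA at the 3′ end, 0.25 μM, folded in lithium cacodylate buffer with 100 mM potassium, plus equimolar test compound. After equilibration at 4 °C, FAM emission was followed from 30 to 95 °C at 1 °C/min. Profiles were normalized, and Tm was the temperature at 0.5 normalized fluorescence.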

Series [5] concerns the target LTR-IV G4. As to the kind of experiment: SPR analysis. More on the design: species or system HIV-1. The conditions noted are these: read-out: KD LTR-IV G4 (SPR); 25 °C, HEPES-KCl buffer, 1:1 binding model. In outline:
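5′-biotinylated oligonucleotides folded (95 °C for 5 min, cooled to room temperature), diluted to 30 nM and captured on a streptavidin chip to about 500 RU, with an empty reference cell. Running buffer was 0.01 M HEPES pH 7.4, 0.2 M KCl, 3 mM EDTA. Test compound run at 25–200 nM, 30 μL/min, with 280 s contact and 360 s dissociation. Surface regenerated with 10 mM glycine pH 2.0. Sensorgrams buffer-corrected and fitted to a 1:1 model. At least two independent runs, χ2 below 0.2.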

Series [6] relates to HIV-1 BaL strain. As to the kind of experiment: Antiviral assay in HIV-1 infected TZM-bl cells. The format is cell-based. In outline: as §1
In series [7] the test system is HIV-1 NL4-3. The series is described as follows: HIV-1 entry assay. The conditions noted are these: TZM-bl cells, virus production at 31 h pi; 2 50–100 nM, AZT 0.5 μg/mL, DS 100 μg/mL. The format is cell-based. In outline:
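TZM-bl cells (HeLa stably expressing CD4, CCR5 and HIV-1 LTR-driven luciferase) were grown in DMEM/10% FBS. Cells were seeded at 1 × 10^4 per well and allowed to adhere overnight, then infected with HIV-1 NL4-3 at MOI 0.5 and kept at 37 °C. Test compound or reference agents were added at 0, 1 or 2 h pi. At 31 h cells were PBS-washed and virus production was read as LTR-luciferase RLU.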

Series [8] has as its system LTR-III G4. The series is described as follows: ESI-MS competition assay. The class given is binding, HIV-1. The conditions noted are these: 2-fold molar excess of compound. The procedure, abridged:
(§2)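 G4 oligonucleotides heat-denatured and folded overnight at room temperature in 10 mM KCl, 150 mM trimethylammonium acetate pH 6.8. Equimolar pairs of G4s incubated overnight at 4 °C with 2-fold excess test compound, then injected via HPLC into ESI-MS. Binding affinity = bound/(free + bound) ×100, from reconstructed-ion chromatogram areas. Bound includes one or two ligands; free includes K+ adducts.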

In series [9] the test system is LTR-IV G4. As to the kind of experiment: ESI-MS competition assay. The class given is binding, HIV-1. The conditions noted are these: 2-fold molar excess of compound. In outline: as §2
Series [10] has as its system hTel G4. As to the kind of experiment: ESI-MS competition assay. The conditions noted are these: 2-fold molar excess of compound. The class given is binding, human. In outline: as §2
Series [11] relates to c-kit2 G4. The series is described as follows: ESI-MS competition assay. The conditions noted are these: 2-fold molar excess of compound. The format is binding. The procedure, abridged:
as §2

For series [12], the system named is c-myc G4. As to the kind of experiment: ESI-MS competition assay. The class given is binding. The conditions noted are these: 2-fold molar excess of compound. The procedure, abridged: as §2

The CC50 is the concentration at which the toxic effect on the cells reaches its halfway point. Read a high CC50 as lower toxicity to the cells. Turning to `CN(C)CCCn1c(=O)c2ccc3c(=O)n(CCCN(C)C)c(=O)c4c5[nH]c6cc(C(=O)O)ccc6[nH]c5c(c1=O)c2c34` [Compound 6], in [1], the “SI HIV-1 strain NL4-3” value is given as greater than 5. The CC50 in series [2] is greater than 5000 nM. Besides, in series [3], the “pKa of the (CH2)3NHMe2+ moieties” value is greater than 8.1.
The Kd is the free concentration of one partner at which half of the binding sites on the other are occupied at equilibrium, for simple one-to-one binding. In general, IC50 refers to the concentration at which inhibition is half-maximal. For the compound `CN(C)CCCn1c(=O)c2cc(Br)c3c(=O)n(CCCN(C)C)c(=O)c4c5[nH]c6ccccc6[nH]c5c(c1=O)c2c34` [Compound 3], in series [4], the “stabilization (ΔTm, FRET) at 4-fold c-exNDI:DNA molar ratio” value was “above 25 °C” and the “difference in stabilization of LTR-IV G4s vs hTel G4” value is no less than 6 °C. Further, the Kd in series [5] is 6.6 nM. The IC50 in [1] was found to be 15.7 ± 2.1 nM. Besides, the “SI HIV-1 strain BaL” value in [6] (CC50 value/IC50 value) is recorded as 11. Further, the IC50 in [6] (read-out: IC50 HIV-1 strain BaL, MOI 0.5, 48 h, LTR-luciferase signal) stood at 32.5 ± 7.1 nM. This compound displayed a CC50 in series [2] of 343 ± 32.2 nM.
Regarding `CN(C)CCCn1c(=O)c2cc(Br)c3c(=O)n(CCCN(C)C)c(=O)c4c5[nH]c6ccc([N+](=O)[O-])cc6[nH]c5c(c1=O)c2c34` [Compound 5], the Kd in series [5] turned out to be 5.9 nM. The IC50 in series [1] stood at 23 ± 1.3 nM. Half-maximal cytotoxicity in series [2] (CC50) was put at 439 ± 10.7 nM.
As for `Cc1cn([C@H]2C[C@H](N=[N+]=[N-])[C@@H](CO)O2)c(=O)[nH]c1=O` [AZT, Zidovudine], in [7], the “antiviral activity as a function of time of addition (0, 1, 2 h pi)” value is on record as “maintaining activity from 0 to 2 h pi”.
As to `C[N+](C)(C)CCCn1c(=O)c2ccc3c(=O)n(CCC[N+](C)(C)C)c(=O)c4c5[nH]c6ccccc6[nH]c5c(c1=O)c2c34.[I-].[I-]` [Compound 10], in series [4], the “stabilization (ΔTm, FRET) at 4-fold c-exNDI:DNA molar ratio” value is “above 25 °C” and the “difference in stabilization of LTR-IV G4s vs hTel G4” value was no less than 6 °C. Besides, in [5], the Kd amounted to 1.7 nM. Moreover, in series [1], the “antiviral or cytotoxic activity” value was “did not display any antiviral or cytotoxic activity”. In addition, the CC50 in series [2] was greater than 5000 nM.
In the case of `CN(C)CCCn1c(=O)c2cc(Br)c3c(=O)n(CCCN(C)C)c(=O)c4c5[nH]c6ccc(C(=O)O)cc6[nH]c5c(c1=O)c2c34` [Compound 7], in series [5], the Kd stood at 21.6 nM. The “SI HIV-1 strain NL4-3” value in series [1] is greater than 6. Besides, the half-maximal cytotoxic concentration (CC50) in series [2] is greater than 5000 nM. Moreover, in series [3], the “pKa of the (CH2)3NHMe2+ moieties” value is recorded as greater than 8.1.
For the compound `CN(C)CCCn1c(=O)c2cc(Br)c3c(=O)n(CCCN(C)C)c(=O)c4c5[nH]c6ncccc6[nH]c5c(c1=O)c2c34` [Compound 8], the “SI HIV-1 strain NL4-3” value in [1] was 7.2. The CC50 in series [2] turned out to be 458 ± 54 nM.
Regarding `CN(C)CCCNc1cc2c(=O)n(CCCN(C)C)c(=O)c3c4[nH]c5ccccc5[nH]c4c4c(=O)n(CCCN(C)C)c(=O)c1c4c23` [Compound 9], the “SI HIV-1 strain NL4-3” value in series [1] is given as 2.2. This compound also registered a CC50 in series [2] of 1760 ± 62.5 nM.
Turning to dextran sulfate [DS], the “antiviral activity as a function of time of addition (0, 1, 2 h pi)” value in series [7] is recorded as “exhibited antiviral effect only when added at 0 h pi”.
Turning to `CN(C)CCCn1c(=O)c2ccc3c(=O)n(CCCN(C)C)c(=O)c4c5[nH]c6cc([N+](=O)[O-])ccc6[nH]c5c(c1=O)c2c34` [Compound 4], in series [4], the “stabilization (ΔTm, FRET) at 4-fold c-exNDI:DNA molar ratio” value is “above 25 °C”. Besides, the “binding affinity LTR-III” value in series [8] (competing G4s LTR-III/LTR-IV) was found to be 80; in series [8] (competing G4s LTR-III/kit), 54; in [8] (competing G4s LTR-III/myc) it was 51. Besides, the “binding affinity LTR-IV” value in [9] (competing G4s LTR-III/LTR-IV) is reported as 68; in series [9] (competing G4s LTR-IV/hTel) it was 75; in [9] (competing G4s LTR-IV/kit), 55; in [9] (competing G4s LTR-IV/myc) it was 71. In addition, the “binding affinity cell G4 (hTel)” value in series [10] (competing G4s LTR-III/hTel) worked out at 10; in series [10] (competing G4s LTR-IV/hTel), 18. Also, the “binding affinity cell G4 (kit)” value is 18 in series [11] (competing G4s LTR-III/kit) and 23 in series [11] (competing G4s LTR-IV/kit). Moreover, the “binding affinity cell G4 (myc)” value in series [12] (competing G4s LTR-III/myc) was 37; in series [12] (competing G4s LTR-IV/myc), 45. In series [2], this compound showed a cytotoxic concentration (CC50) of 188 ± 4.08 nM.
In the case of `C[N+](C)(C)CCCn1c(=O)c2cc(Br)c3c(=O)n(CCC[N+](C)(C)C)c(=O)c4c5[nH]c6ccccc6[nH]c5c(c1=O)c2c34.[I-].[I-]` [Compound 11], the “stabilization (ΔTm, FRET) at 4-fold c-exNDI:DNA molar ratio” value in series [4] was “above 25 °C”. Also, the Kd in series [5] was 12.9 nM. The “antiviral or cytotoxic activity” value in series [1] is listed as “did not display any antiviral or cytotoxic activity”. In addition, the CC50 in series [2] is greater than 5000 nM.
